# ChEMBL document CHEMBL1255376, “Comparative surveillance study of telavancin activity against recently collected gram-positive clinical isolates from across the United States” (2008)
# How the values were obtained:
# Type in all cases: functional
# Staphylococcus aureus [1] = experiment: Antibacterial activity against methicillin-susceptible Staphylococcus aureus clinical isolate by broth microdilution method
# Outline: (§1)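 MICs by CLSI broth microdilution in frozen trays pre-loaded with serial dilutions of each agent. Quality-control strains run in parallel: E. faecalis ATCC 29212 and ATCC 51299, S. aureus ATCC 29213, S. pneumoniae ATCC 49619. Comparator susceptibility categories follow CLSI breakpoints. Methicillin resistance in staphylococci assigned from the oxacillin MIC.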
# Staphylococcus aureus [2] = experiment: Antibacterial activity against methicillin-resistant Staphylococcus aureus clinical isolate by broth microdilution method; outline: as §1
# Staphylococcus capitis [3] = experiment: Antibacterial activity against methicillin-susceptible coagulase-negative Staphylococcus capitis clinical isolate by broth microdilution method; outline: as §1
# Staphylococcus cohnii [4] = experiment: Antibacterial activity against methicillin-susceptible coagulase-negative Staphylococcus cohnii clinical isolate by broth microdilution method; outline: as §1
# [5] = test system: Staphylococcus epidermidis; experiment: Antibacterial activity against methicillin-susceptible coagulase-negative Staphylococcus epidermidis clinical isolate by broth microdilution method; outline: as §1
# [6] = test system: Staphylococcus haemolyticus; experiment: Antibacterial activity against methicillin-susceptible coagulase-negative Staphylococcus haemolyticus clinical isolate by broth microdilution method; outline: as §1
# Staphylococcus hominis [7] = experiment: Antibacterial activity against methicillin-susceptible coagulase-negative Staphylococcus hominis clinical isolate by broth microdilution method; outline: as §1
# [8] = test system: Staphylococcus saprophyticus; experiment: Antibacterial activity against methicillin-susceptible coagulase-negative Staphylococcus saprophyticus clinical isolate by broth microdilution method; outline: as §1
# Mammaliicoccus sciuri [9] = experiment: Antibacterial activity against methicillin-susceptible coagulase-negative Staphylococcus sciuri clinical isolate by broth microdilution method; outline: as §1
# Staphylococcus simulans [10] = experiment: Antibacterial activity against methicillin-susceptible coagulase-negative Staphylococcus simulans clinical isolate by broth microdilution method; outline: as §1
# Staphylococcus warneri [11] = experiment: Antibacterial activity against methicillin-susceptible coagulase-negative Staphylococcus warneri clinical isolate by broth microdilution method; outline: as §1
# Staphylococcus xylosus [12] = experiment: Antibacterial activity against methicillin-susceptible coagulase-negative Staphylococcus xylosus clinical isolate by broth microdilution method; outline: as §1
# Staphylococcus [13] = experiment: Antibacterial activity against methicillin-susceptible coagulase-negative unspeciated Staphylococcus clinical isolate by broth microdilution method; outline: as §1
# Staphylococcus capitis [14] = experiment: Antibacterial activity against methicillin-resistant coagulase-negative Staphylococcus capitis clinical isolate by broth microdilution method; outline: as §1
# Staphylococcus cohnii [15] = experiment: Antibacterial activity against methicillin-resistant coagulase-negative Staphylococcus cohnii clinical isolate by broth microdilution method; outline: as §1
# [16] = test system: Staphylococcus epidermidis; experiment: Antibacterial activity against methicillin-resistant coagulase-negative Staphylococcus epidermidis clinical isolate by broth microdilution method; outline: as §1
# [17] = test system: Staphylococcus haemolyticus; experiment: Antibacterial activity against methicillin-resistant coagulase-negative Staphylococcus haemolyticus clinical isolate by broth microdilution method; outline: as §1
# Staphylococcus hominis [18] = experiment: Antibacterial activity against methicillin-resistant coagulase-negative Staphylococcus hominis clinical isolate by broth microdilution method; outline: as §1
# [19] = test system: Staphylococcus saprophyticus; experiment: Antibacterial activity against methicillin-resistant coagulase-negative Staphylococcus saprophyticus clinical isolate by broth microdilution method; outline: as §1
# Mammaliicoccus sciuri [20] = experiment: Antibacterial activity against methicillin-resistant coagulase-negative Staphylococcus sciuri clinical isolate by broth microdilution method; outline: as §1
# Staphylococcus simulans [21] = experiment: Antibacterial activity against methicillin-resistant coagulase-negative Staphylococcus simulans clinical isolate by broth microdilution method; outline: as §1
# Staphylococcus warneri [22] = experiment: Antibacterial activity against methicillin-resistant coagulase-negative Staphylococcus warneri clinical isolate by broth microdilution method; outline: as §1
# Staphylococcus xylosus [23] = experiment: Antibacterial activity against methicillin-resistant coagulase-negative Staphylococcus xylosus clinical isolate by broth microdilution method; outline: as §1
# Staphylococcus [24] = experiment: Antibacterial activity against methicillin-resistant coagulase-negative unspeciated Staphylococcus clinical isolate by broth microdilution method; outline: as §1
# Enterococcus faecalis [25] = experiment: Antibacterial activity against vancomycin-susceptible Enterococcus faecalis clinical isolate by broth microdilution method; outline: as §1
# Enterococcus faecalis [26] = experiment: Antibacterial activity against vancomycin- and teichoplanin-nonsusceptible Enterococcus faecalis clinical isolate by broth microdilution method; outline: as §1
# Enterococcus faecium [27] = experiment: Antibacterial activity against vancomycin-susceptible Enterococcus faecium clinical isolate by broth microdilution method
# Outline: (§2)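 MIC by CLSI broth microdilution in frozen microtiter trays holding serial dilutions of each agent, prepared from standard laboratory powders. E. faecalis ATCC 29212 and ATCC 51299, S. aureus ATCC 29213 and S. pneumoniae ATCC 49619 run in parallel as quality-control strains. Comparator susceptibility interpreted with CLSI breakpoints.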
# Enterococcus faecium [28] = experiment: Antibacterial activity against vancomycin- and teichoplanin-nonsusceptible Enterococcus faecium clinical isolate by broth microdilution method; outline: as §1
# Enterococcus faecium [29] = experiment: Antibacterial activity against vancomycin-resistant and teichoplanin-susceptible Enterococcus faecium clinical isolate by broth microdilution method; outline: as §1
# Streptococcus agalactiae = experiment: Antibacterial activity against Streptococcus agalactiae clinical isolate by broth microdilution method; outline: as §2
# Streptococcus equinus = experiment: Antibacterial activity against Streptococcus bovis clinical isolate by broth microdilution method; outline: as §2
# [30] = test system: Streptococcus constellatus; experiment: Antibacterial activity against Streptococcus constellatus clinical isolate by broth microdilution method; outline: as §2
# [31] = test system: Streptococcus intermedius; experiment: Antibacterial activity against Streptococcus intermedius clinical isolate by broth microdilution method; outline: as §2
# Streptococcus mitis = experiment: Antibacterial activity against Streptococcus mitis clinical isolate by broth microdilution method; outline: as §2
# Streptococcus oralis = experiment: Antibacterial activity against Streptococcus oralis clinical isolate by broth microdilution method; outline: as §2
# Streptococcus sanguinis = experiment: Antibacterial activity against Streptococcus sanguinis clinical isolate by broth microdilution method; outline: as §2
# Streptococcus sp. [32] = experiment: Antibacterial activity against Streptococcus sp. clinical isolate by broth microdilution method
# Outline: (§3)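 MIC by CLSI broth microdilution in frozen microtiter trays holding serial dilutions of each agent, prepared from standard laboratory powders. Comparator susceptibility interpreted with CLSI breakpoints.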
# Streptococcus pneumoniae [33] = experiment: Antibacterial activity against penicillin susceptible Streptococcus pneumoniae clinical isolate by broth microdilution method; outline: as §1
# Streptococcus pneumoniae [34] = experiment: Antibacterial activity against penicillin intermediate Streptococcus pneumoniae clinical isolate by broth microdilution method; outline: as §1
# Streptococcus pneumoniae [35] = experiment: Antibacterial activity against penicillin resistant Streptococcus pneumoniae clinical isolate by broth microdilution method; outline: as §1
# Streptococcus pyogenes = experiment: Antibacterial activity against Streptococcus pyogenes clinical isolate by broth microdilution method; outline: as §2
# [36] = Antibacterial activity against Streptococcus sp. Group C clinical isolate by broth microdilution method; outline: as §2
# Streptococcus sp. [37] = experiment: Antibacterial activity against Streptococcus sp. Group F clinical isolate by broth microdilution method; outline: as §3
# [38] = Antibacterial activity against Streptococcus sp. Group G clinical isolate by broth microdilution method; outline: as §2
compound,measurement,setting,value
CC(=O)NC[C@H]1CN(c2ccc(N3CCOCC3)c(F)c2)C(=O)O1 [LINEZOLID],MIC50,Staphylococcus aureus [1],2 µg/mL
same,MIC90,Staphylococcus aureus [1],2 µg/mL
same,MIC50,Staphylococcus aureus [2],2 µg/mL
same,MIC90,Staphylococcus aureus [2],2 µg/mL
same,MIC50,Staphylococcus capitis [3],1 µg/mL
same,MIC90,Staphylococcus capitis [3],1 µg/mL
same,MIC50,Staphylococcus cohnii [4],1 µg/mL
same,MIC90,Staphylococcus cohnii [4],1 µg/mL
same,MIC50,[5],1 µg/mL
same,MIC90,[5],1 µg/mL
same,MIC50,[6],1 µg/mL
same,MIC90,[6],1 µg/mL
same,MIC50,Staphylococcus hominis [7],1 µg/mL
same,MIC90,Staphylococcus hominis [7],1 µg/mL
same,MIC50,[8],1 µg/mL
same,MIC90,[8],1 µg/mL
same,MIC50,Mammaliicoccus sciuri [9],1 µg/mL
same,MIC90,Mammaliicoccus sciuri [9],1 µg/mL
same,MIC50,Staphylococcus simulans [10],1 µg/mL
same,MIC90,Staphylococcus simulans [10],1 µg/mL
same,MIC50,Staphylococcus warneri [11],1 µg/mL
same,MIC90,Staphylococcus warneri [11],1 µg/mL
same,MIC50,Staphylococcus xylosus [12],1 µg/mL
same,MIC90,Staphylococcus xylosus [12],1 µg/mL
same,MIC50,Staphylococcus [13],1 µg/mL
same,MIC90,Staphylococcus [13],1 µg/mL
same,MIC50,Staphylococcus capitis [14],1 µg/mL
same,MIC90,Staphylococcus capitis [14],1 µg/mL
same,MIC50,Staphylococcus cohnii [15],1 µg/mL
same,MIC90,Staphylococcus cohnii [15],1 µg/mL
same,MIC50,[16],1 µg/mL
same,MIC90,[16],1 µg/mL
same,MIC50,[17],1 µg/mL
same,MIC90,[17],1 µg/mL
same,MIC50,Staphylococcus hominis [18],1 µg/mL
same,MIC90,Staphylococcus hominis [18],1 µg/mL
same,MIC50,[19],1 µg/mL
same,MIC90,[19],1 µg/mL
same,MIC50,Mammaliicoccus sciuri [20],1 µg/mL
same,MIC90,Mammaliicoccus sciuri [20],1 µg/mL
same,MIC50,Staphylococcus simulans [21],1 µg/mL
same,MIC90,Staphylococcus simulans [21],1 µg/mL
same,MIC50,Staphylococcus warneri [22],1 µg/mL
same,MIC90,Staphylococcus warneri [22],1 µg/mL
same,MIC50,Staphylococcus xylosus [23],1 µg/mL
same,MIC90,Staphylococcus xylosus [23],1 µg/mL
same,MIC50,Staphylococcus [24],1 µg/mL
same,MIC90,Staphylococcus [24],1 µg/mL
same,MIC50,Enterococcus faecalis [25],1 µg/mL
same,MIC90,Enterococcus faecalis [25],2 µg/mL
same,MIC50,Enterococcus faecalis [26],1 µg/mL
same,MIC90,Enterococcus faecalis [26],2 µg/mL
same,MIC50,Enterococcus faecium [27],2 µg/mL
same,MIC90,Enterococcus faecium [27],2 µg/mL
same,MIC50,Enterococcus faecium [28],2 µg/mL
same,MIC90,Enterococcus faecium [28],2 µg/mL
same,MIC50,Enterococcus faecium [29],2 µg/mL
same,MIC90,Enterococcus faecium [29],2 µg/mL
same,MIC50,Streptococcus agalactiae,1 µg/mL
same,MIC90,Streptococcus agalactiae,1 µg/mL
same,MIC50,Streptococcus equinus,1 µg/mL
same,MIC90,Streptococcus equinus,1 µg/mL
same,MIC50,[30],1 µg/mL
same,MIC90,[30],1 µg/mL
same,MIC50,[31],1 µg/mL
same,MIC90,[31],1 µg/mL
same,MIC50,Streptococcus mitis,1 µg/mL
same,MIC90,Streptococcus mitis,1 µg/mL
same,MIC50,Streptococcus oralis,1 µg/mL
same,MIC90,Streptococcus oralis,1 µg/mL
same,MIC50,Streptococcus sanguinis,1 µg/mL
same,MIC90,Streptococcus sanguinis,1 µg/mL
same,MIC,Streptococcus sp. [32],≤ 0.12 µg/mL
same,MIC50,Streptococcus pneumoniae [33],1 µg/mL
same,MIC90,Streptococcus pneumoniae [33],1 µg/mL
same,MIC50,Streptococcus pneumoniae [34],1 µg/mL
same,MIC90,Streptococcus pneumoniae [34],1 µg/mL
same,MIC50,Streptococcus pneumoniae [35],1 µg/mL
same,MIC90,Streptococcus pneumoniae [35],1 µg/mL
GENTAMICIN,MIC50,Staphylococcus aureus [1],0.25 µg/mL
same,MIC90,Staphylococcus aureus [1],0.5 µg/mL
same,MIC50,Staphylococcus aureus [2],0.5 µg/mL
same,MIC90,Staphylococcus aureus [2],2 µg/mL
C[C@H]1COc2c(N3CCN(C)CC3)c(F)cc3c(=O)c(C(=O)O)cn1c23.C[C@H]1COc2c(N3CCN(C)CC3)c(F)cc3c(=O)c(C(=O)O)cn1c23.O [LEVOFLOXACIN],MIC50,Streptococcus pyogenes,0.5 µg/mL
same,MIC90,Streptococcus pyogenes,1 µg/mL
same,MIC50,Streptococcus agalactiae,0.5 µg/mL
same,MIC90,Streptococcus agalactiae,1 µg/mL
same,MIC50,[36],0.5 µg/mL
same,MIC90,[36],0.5 µg/mL
same,MIC50,Streptococcus sp. [37],0.5 µg/mL
same,MIC90,Streptococcus sp. [37],0.5 µg/mL
same,MIC50,[38],0.5 µg/mL
same,MIC90,[38],0.5 µg/mL
same,MIC50,Streptococcus equinus,0.5 µg/mL
same,MIC90,Streptococcus equinus,1 µg/mL
same,MIC50,[30],0.5 µg/mL
same,MIC90,[30],1 µg/mL
same,MIC50,[31],0.5 µg/mL
same,MIC90,[31],1 µg/mL
same,MIC50,Streptococcus mitis,0.5 µg/mL
same,MIC90,Streptococcus mitis,1 µg/mL
same,MIC50,Streptococcus oralis,0.5 µg/mL
same,MIC90,Streptococcus oralis,1 µg/mL
same,MIC50,Streptococcus sanguinis,0.5 µg/mL
same,MIC90,Streptococcus sanguinis,1 µg/mL
same,MIC50,Streptococcus sp. [32],0.5 µg/mL
same,MIC90,Streptococcus sp. [32],1 µg/mL
same,MIC50,Streptococcus pneumoniae [33],1 µg/mL
same,MIC90,Streptococcus pneumoniae [33],1 µg/mL
same,MIC50,Streptococcus pneumoniae [34],0.5 µg/mL
same,MIC90,Streptococcus pneumoniae [34],1 µg/mL
same,MIC50,Streptococcus pneumoniae [35],0.5 µg/mL
same,MIC90,Streptococcus pneumoniae [35],1 µg/mL
